From ChEMBL document CHEMBL6134796, “Development and Evaluation of Indole-Based Phospholipase D Inhibitors for Lung Cancer Immunotherapy” (J Med Chem, 2025)
The source made the active and inactive calls. The rule behind the calls is not given here.

Columns and labels:
HCT-116 = assay: Cytotoxicity against human HCT-116 cells assessed as inhibition of cell growth incubated for 48 hrs by WST-1 assay; type: functional, cell-based; conditions: HCT-116, 48 h
[1] = biological target: T1, Phospholipase D1 (Mus musculus) (UniProt Q9Z280); assay: In vivo inhibition of PLD1 in male C57BL/6 mouse allografted with mouse Lewis lung carcinoma cell line assessed as reduction in CD47 expression at 10 mg/kg, po by immunofluorescence analysis; type: functional, organism-based
T1 sequence (whole entry): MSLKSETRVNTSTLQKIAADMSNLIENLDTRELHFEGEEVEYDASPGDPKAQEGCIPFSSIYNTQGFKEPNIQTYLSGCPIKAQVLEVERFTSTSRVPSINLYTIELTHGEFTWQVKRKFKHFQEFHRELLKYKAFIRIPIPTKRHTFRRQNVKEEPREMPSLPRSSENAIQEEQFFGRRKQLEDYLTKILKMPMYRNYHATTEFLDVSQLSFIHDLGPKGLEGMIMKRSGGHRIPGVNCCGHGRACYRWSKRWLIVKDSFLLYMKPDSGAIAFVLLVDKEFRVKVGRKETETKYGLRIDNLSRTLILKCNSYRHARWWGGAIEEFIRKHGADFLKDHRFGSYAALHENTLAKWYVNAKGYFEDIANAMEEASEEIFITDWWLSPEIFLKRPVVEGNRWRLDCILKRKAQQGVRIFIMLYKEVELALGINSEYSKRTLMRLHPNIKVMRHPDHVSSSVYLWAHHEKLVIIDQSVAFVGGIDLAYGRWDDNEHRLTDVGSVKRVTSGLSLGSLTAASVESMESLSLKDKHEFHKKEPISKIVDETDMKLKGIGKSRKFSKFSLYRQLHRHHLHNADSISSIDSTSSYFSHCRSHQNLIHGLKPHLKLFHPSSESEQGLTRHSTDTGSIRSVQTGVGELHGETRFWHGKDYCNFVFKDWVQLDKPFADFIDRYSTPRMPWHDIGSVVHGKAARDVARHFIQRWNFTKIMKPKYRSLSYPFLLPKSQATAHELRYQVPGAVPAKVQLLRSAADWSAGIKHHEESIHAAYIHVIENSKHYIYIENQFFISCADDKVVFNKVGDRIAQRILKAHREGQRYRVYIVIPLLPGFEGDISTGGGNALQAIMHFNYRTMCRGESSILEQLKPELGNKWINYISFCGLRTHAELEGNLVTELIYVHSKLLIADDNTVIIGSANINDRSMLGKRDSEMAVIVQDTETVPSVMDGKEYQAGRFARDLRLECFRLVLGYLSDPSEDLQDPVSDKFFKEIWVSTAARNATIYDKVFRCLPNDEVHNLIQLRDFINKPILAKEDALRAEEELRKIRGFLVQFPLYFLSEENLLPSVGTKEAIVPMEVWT

[2] = biological target: T1, Phospholipase D1 (Mus musculus); assay: In vivo inhibition of PLD1 in male C57BL/6 mouse allografted with mouse Lewis lung carcinoma cell line assessed as increase in CD80+ pro-inflammatory M1 macrophage population at 10 mg/kg, po by immunofluorescence analysis; type: functional, organism-based
How it was run: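 Same LLC syngeneic C57BL/6 model, 10 mg/kg PO every other day for 3 weeks. Tumor tissues were stained by immunofluorescence for CD80+ and CD163+ cells, CD8+ T cells, and CD4+/IL-17+ and Treg populations. Nuclei were counterstained with 1 μM Hoechst 33342 and imaged by confocal microscopy.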

A549 [3] = assay: Downregulation of CD47 expression in human A549 cells by flow cytometry analysis; type: functional, cell-based
How it was run: (§1)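 A549 cells treated with compound. Surface "don't eat-me" and "eat-me" markers measured by flow cytometry.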

A549 [4] = assay: Induction of apoptosis in human A549 cells increase in caspase-3 level; type: functional, cell-based
How it was run: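 Cells plated at about 40% density and treated at 10 μM for 48 h, with Ac-DEVD-CHO as the caspase-3 inhibitor control. Incubated with 1 μM NucView 488 caspase-3 substrate in PBS for 30 min at room temperature. Stained with 1 μM Hoechst 33342 and fluorescence quantified on a plate reader.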

[5] = biological target: T1, Phospholipase D1 (Mus musculus); assay: In vivo inhibition of PLD1 in male C57BL/6 mouse allografted with mouse Lewis lung carcinoma cell line assessed as reduction in CD24 expression at 10 mg/kg, po by immunofluorescence analysis; type: functional, organism-based
A549 [6] = assay: Inhibition of colony formation in human A549 cells incubated for 48 hrs by crystal violet staining based analysis; type: functional, cell-based
How it was run: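 A549 cells seeded at 500 to 1,000 per well; compound added 48 h after seeding, then 48 h further incubation; medium changed every 3 days, kept 10 days total; fixed in 4% PFA 20 min, crystal violet 30 min; colonies counted by image analysis.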

A549 [7] = assay: Downregulation of PD-L1 expression in human A549 cells by flow cytometry analysis; type: functional, cell-based; how it was run: as §1

`O=C(CCc1c[nH]c2ccccc12)Nc1cc(C(F)(F)F)cc(C(F)(F)F)c1` was tested, and the IC50 (HCT-116) was 29 µM, the inhibition [1] was “Active” and the inhibition [2] was “Active”. For the same compound, the Activity (A549 [3]) was “Active”, the Activity (A549 [4]) was “Active” and the inhibition [5] was “Active”. For the same compound, the inhibition (A549 [6]) was “Active” and the Activity (A549 [7]) was “Active”.
